Test results reported in PMC3878182 (Xenobiotica; the fate of foreign compounds in biological …, 2013).

What was measured:
liver tissue slices [1] = test: Formation of hydroxylated PCB 136 metabolites in liver tissue slices; format: in vitro ADME, Sprague-Dawley rats; settings: for Metabolite formation, slices / Metabolite formation, medium: 2 h; for Metabolite as percent of ΣOH-PCB: slices plus medium
liver tissue slices [2] = test: Enantioselective analysis; format: in vitro ADME, Sprague-Dawley rats; settings: for Enantiomeric enrichment: liver slices from PB- and DEX-treated male and female rats incubated with racemic PCB 136
How it was run: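 Liver slices from PB- or DEX-pretreated rats, two per vial in 2 mL K-H buffer, were incubated with racemic test compound (final 5 μM, from DMSO) for 2 h at 37 °C under 5% CO2/95% air in a dynamic system. Triplicate incubations were run per animal. Hydroxylated metabolites were methylated; atropisomers were separated on Chirasil-Dex (5-OH) or Cyclosil-B (4-OH) columns. EF = Area E(2)/(Area E(1) + Area E(2)).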

ryanodine receptor (RyR) = settings: enantioselective; ref Pessah et al., 2009; cited from earlier work
liver tissue slices [3] = test: Liver slice viability; format: cell-based, Sprague-Dawley rats; settings: 2 h
How it was run: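 Liver slices came from adult rats, either naive or pretreated with PB or DEX, taken 24 h after the last dose into cold Krebs-Henseleit buffer, pH 7.5. Two slices per vial in 2 mL buffer received test compound (final 5 μM) or DMSO, 2 h, 37 °C, 5 % CO2/95 % air. LDH in medium and homogenate gave % release = A1×D1/(A1×D1+A2×D2); viable was <30 %.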

CYP1A2 = test: Hepatic P450 transcript levels; format: in vivo, Sprague-Dawley rats
[4] = Effect of inducer treatment on body and liver weights of rats; format: in vivo, Sprague-Dawley rats; settings: i.p. inducer treatment
[5] = tested on: hippocampal slice cultures; test: LDH release in hippocampal slice cultures; format: cell-based, Sprague Dawley rats (PND4 pups); settings: ethanol 200 mM, 14 d exposure
How it was run: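 Hippocampi from PND4 pups of timed-pregnant Sprague Dawley rats were cultured as slices. From 5 DIV, racemic test compound or vehicle (0.1 % DMSO) was added to 1 mL medium, renewed every 2 days for 14 days. LDH release was measured with a membrane-integrity fluorescence kit. Mean ± SEM, n = 2 wells per group.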

[6] = tested on: hippocampal slice cultures; test: Propidium iodide; format: cell-based, Sprague Dawley rats (PND4 pups); settings: glutamate 20 mM, positive control, 3 d exposure
[7] = DEX-treated female rats, PCB 136 5 μM (10 nmol)
[8] = DEX-treated female rats, PCB 136 5 μM
[9] = DEX-treated male rats, PCB 136 5 μM (10 nmol)
[10] = DEX-treated male rats, PCB 136 5 μM
[11] = PB-treated female rats, PCB 136 5 μM (10 nmol)
[12] = PB-treated female rats, PCB 136 5 μM
[13] = PB-treated male rats, PCB 136 5 μM (10 nmol)
[14] = PB-treated male rats, PCB 136 5 μM (10 nmol), ND, not detected
[15] = PB-treated male rats, PCB 136 5 μM
[16] = naïve control (CTL) female rats, PCB 136 5 μM (10 nmol), ND, not detected
[17] = naïve control (CTL) female rats, PCB 136 5 μM, ND, not detected
[18] = naïve control (CTL) female rats
[19] = naïve control (CTL) male rats, PCB 136 5 μM (10 nmol), ND, not detected
[20] = naïve control (CTL) male rats, PCB 136 5 μM, ND, not detected

SMILES | Metabolite formation, slices (liver tissue slices [1]; [7]) | Metabolite formation, slices (liver tissue slices [1]; [8]) | Metabolite as percent of ΣOH-PCB (liver tissue slices [1]; DEX-treated female rats) | Metabolite formation, slices (liver tissue slices [1]; [9]) | Metabolite formation, slices (liver tissue slices [1]; [10]) | Metabolite as percent of ΣOH-PCB (liver tissue slices [1]; DEX-treated male rats) | Metabolite formation, slices (liver tissue slices [1]; [11]) | Metabolite formation, slices (liver tissue slices [1]; [12]) | Metabolite as percent of ΣOH-PCB (liver tissue slices [1]; PB-treated female rats) | Metabolite formation, slices (liver tissue slices [1]; [13]) | Metabolite formation, slices (liver tissue slices [1]; [15]) | Metabolite as percent of ΣOH-PCB (liver tissue slices [1]; PB-treated male rats) | Enantiomeric enrichment (liver tissue slices [2]) | also measured
Oc1c(O)c(Cl)c(-c2c(Cl)ccc(Cl)c2Cl)c(Cl)c1Cl [4,5-diOH-PCB 136, 2,2′,3,3′,6,6′-hexachlorobiphenyl-4,5-diol] | 3 ± 1 pmol | 0.1 ± 0.0 ng/mg protein | 1.3 ± 0.3% | 6 ± 2 pmol | 0.1 ± 0.0 ng/mg protein | 0.9 ± 0.3% | 6 ± 3 pmol | 0.1 ± 0.1 ng/mg protein | 1.0 ± 0.4% | 32 ± 15 pmol | 0.6 ± 0.3 ng/mg protein | 5.6 ± 3.6% |  | Metabolite formation, medium (liver tissue slices [1]; [14]): 24 ± 34 pmol; Metabolite level in tissue slices (liver tissue slices [1]; tissue slices from CTL rats): below the detection limit
Oc1cc(Cl)c(-c2c(Cl)ccc(Cl)c2Cl)c(Cl)c1Cl [4-OH-PCB 136, 2,2′,3,3′,6,6′-hexachlorobiphenyl-4-ol] | 24 ± 19 pmol | 0.5 ± 0.3 ng/mg protein | 7.7 ± 3.5% | 26 ± 5 pmol | 0.4 ± 0.1 ng/mg protein | 4.3 ± 0.7% | 30 ± 4 pmol | 0.7 ± 0.0 ng/mg protein | 5.8 ± 1.0% | 15 ± 5 pmol | 0.3 ± 0.1 ng/mg protein | 1.5 ± 0.2% |  | 4-OH-PCB 136 levels relative to 5-OH-PCB 136 levels (times higher) (liver tissue slices [1]; liver slices from female CTL rats): approximately 3 times; Metabolite formation, slices (liver tissue slices [1]; [16]): 33 ± 4 pmol; Metabolite formation, slices (liver tissue slices [1]; [17]): 0.7 ± 0.1 ng/mg protein; Metabolite as percent of ΣOH-PCB (liver tissue slices [1]; [18]): 75 ± 16%; Metabolite formation, slices (liver tissue slices [1]; [19]): 60 ± 30 pmol; Metabolite formation, slices (liver tissue slices [1]; [20]): 1.0 ± 0.5 ng/mg protein; Metabolite as percent of ΣOH-PCB (liver tissue slices [1]; naïve control (CTL) male rats): 57 ± 5%
Oc1cc(Cl)c(Cl)c(-c2c(Cl)ccc(Cl)c2Cl)c1Cl [5-OH-PCB 136, 2,2′,3,3′,6,6′-hexachlorobiphenyl-5-ol] | 240 ± 110 pmol | 4.9 ± 1.1 ng/mg protein | 91 ± 4% | 495 ± 95 pmol | 7.7 ± 1.2 ng/mg protein | 95 ± 1% | 490 ± 100 pmol | 11 ± 1.3 ng/mg protein | 93 ± 1% | 900 ± 220 pmol | 16.0 ± 2.0 ng/mg protein | 93 ± 4% |  | Metabolite formation, medium (liver tissue slices [1]; DEX-treated male rats, PCB 136 5 μM (10 nmol), ND, not detected): 80 ± 37 pmol; Metabolite formation, medium (liver tissue slices [1]; [14]): 115 ± 22 pmol; Metabolite formation, slices (liver tissue slices [1]; [16]): 12 ± 10 pmol; Metabolite formation, slices (liver tissue slices [1]; [17]): 0.3 ± 0.2 ng/mg protein; Metabolite as percent of ΣOH-PCB (liver tissue slices [1]; [18]): 25 ± 16%; Metabolite formation, slices (liver tissue slices [1]; [19]): 50 ± 10 pmol; Metabolite formation, slices (liver tissue slices [1]; [20]): 0.7 ± 0.2 ng/mg protein; Metabolite as percent of ΣOH-PCB (liver tissue slices [1]; naïve control (CTL) male rats): 43 ± 5%; Enantiomeric fraction (EF) (liver tissue slices [2]; liver slices from PB- and DEX-treated male and female rats, racemic PCB 136 5 μM, 2 h, EF = Area E(2)/(Area E(1) + Area E(2)), range over groups): 0.69–0.74
Clc1ccc(Cl)c(-c2c(Cl)ccc(Cl)c2Cl)c1Cl [(−)-PCB 136] |  |  |  |  |  |  |  |  |  |  |  |  | slightly enriched | Sensitization of RyR (ryanodine receptor (RyR)): active
C[C@@H]1C[C@H]2[C@@H]3CCC4=CC(=O)C=C[C@]4(C)[C@@]3(F)[C@@H](O)C[C@]2(C)[C@@]1(O)C(=O)CO [Dexamethasone (DEX), dexamethasone] |  |  |  |  |  |  |  |  |  |  |  |  |  | LDH release (liver tissue slices [3]; liver tissue slices from DEX pretreated female rats): 19.6 ± 10.4%; LDH release (liver tissue slices [3]; liver tissue slices from DEX pretreated male rats): 10.4 ± 3.6%; CYP1A2 transcript level vs CTL (CYP1A2; liver slices from female rats): not significantly changed; CYP1A2 transcript level vs CTL (CYP1A2; liver slices from male rats): not changed; Liver weight ([4]; female rats): 12.1 ± 0.2 g; Percent change in body weight ([4]; female rats): −12.0 ± 4.4 %; Liver weight ([4]; male rats): 16.8 ± 0.6 g; Percent change in body weight ([4]; male rats): −17.0 ± 0.7 %
Oc1cc(Cl)c(-c2c(Cl)ccc(Cl)c2Cl)c(Cl)c1Cl [E(1)-4-OH-PCB] |  |  |  |  |  |  |  |  |  |  |  |  | enriched | 
Oc1cc(Cl)c(Cl)c(-c2c(Cl)ccc(Cl)c2Cl)c1Cl [E(2)-5-OH-PCB] |  |  |  |  |  |  |  |  |  |  |  |  | enriched to a similar extent | 
CCO [ethanol, reference compound] |  |  |  |  |  |  |  |  |  |  |  |  |  | LDH release relative to vehicle controls [5]: significantly increased LDH release
N[C@@H](CCC(=O)O)C(=O)O [glutamate, reference compound] |  |  |  |  |  |  |  |  |  |  |  |  |  | PI uptake [6]: significantly increased PI uptake
